Assay results from ChEMBL document CHEMBL1221355, “Substituted biaryl pyrazoles as sodium channel blockers” (Bioorg Med Chem Lett, 2010).
Blank lines part the entries; values can stand above or below the molecule they belong to.

Key:
[1] = target: T1, Sodium channel protein type 9 subunit alpha (Homo sapiens, UniProt Q15858); experiment: Inhibition of human Nav 1.7 channel by voltage-ion-probe-reader
Method in brief: (§1)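 Functional membrane-potential FRET assay on voltage-gated hNav1.7, read on a voltage-ion-probe reader (VIPR). Results given as IC50 or as percent inhibition at 10 μM.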
Target sequence in this assay (Q15858 whole entry): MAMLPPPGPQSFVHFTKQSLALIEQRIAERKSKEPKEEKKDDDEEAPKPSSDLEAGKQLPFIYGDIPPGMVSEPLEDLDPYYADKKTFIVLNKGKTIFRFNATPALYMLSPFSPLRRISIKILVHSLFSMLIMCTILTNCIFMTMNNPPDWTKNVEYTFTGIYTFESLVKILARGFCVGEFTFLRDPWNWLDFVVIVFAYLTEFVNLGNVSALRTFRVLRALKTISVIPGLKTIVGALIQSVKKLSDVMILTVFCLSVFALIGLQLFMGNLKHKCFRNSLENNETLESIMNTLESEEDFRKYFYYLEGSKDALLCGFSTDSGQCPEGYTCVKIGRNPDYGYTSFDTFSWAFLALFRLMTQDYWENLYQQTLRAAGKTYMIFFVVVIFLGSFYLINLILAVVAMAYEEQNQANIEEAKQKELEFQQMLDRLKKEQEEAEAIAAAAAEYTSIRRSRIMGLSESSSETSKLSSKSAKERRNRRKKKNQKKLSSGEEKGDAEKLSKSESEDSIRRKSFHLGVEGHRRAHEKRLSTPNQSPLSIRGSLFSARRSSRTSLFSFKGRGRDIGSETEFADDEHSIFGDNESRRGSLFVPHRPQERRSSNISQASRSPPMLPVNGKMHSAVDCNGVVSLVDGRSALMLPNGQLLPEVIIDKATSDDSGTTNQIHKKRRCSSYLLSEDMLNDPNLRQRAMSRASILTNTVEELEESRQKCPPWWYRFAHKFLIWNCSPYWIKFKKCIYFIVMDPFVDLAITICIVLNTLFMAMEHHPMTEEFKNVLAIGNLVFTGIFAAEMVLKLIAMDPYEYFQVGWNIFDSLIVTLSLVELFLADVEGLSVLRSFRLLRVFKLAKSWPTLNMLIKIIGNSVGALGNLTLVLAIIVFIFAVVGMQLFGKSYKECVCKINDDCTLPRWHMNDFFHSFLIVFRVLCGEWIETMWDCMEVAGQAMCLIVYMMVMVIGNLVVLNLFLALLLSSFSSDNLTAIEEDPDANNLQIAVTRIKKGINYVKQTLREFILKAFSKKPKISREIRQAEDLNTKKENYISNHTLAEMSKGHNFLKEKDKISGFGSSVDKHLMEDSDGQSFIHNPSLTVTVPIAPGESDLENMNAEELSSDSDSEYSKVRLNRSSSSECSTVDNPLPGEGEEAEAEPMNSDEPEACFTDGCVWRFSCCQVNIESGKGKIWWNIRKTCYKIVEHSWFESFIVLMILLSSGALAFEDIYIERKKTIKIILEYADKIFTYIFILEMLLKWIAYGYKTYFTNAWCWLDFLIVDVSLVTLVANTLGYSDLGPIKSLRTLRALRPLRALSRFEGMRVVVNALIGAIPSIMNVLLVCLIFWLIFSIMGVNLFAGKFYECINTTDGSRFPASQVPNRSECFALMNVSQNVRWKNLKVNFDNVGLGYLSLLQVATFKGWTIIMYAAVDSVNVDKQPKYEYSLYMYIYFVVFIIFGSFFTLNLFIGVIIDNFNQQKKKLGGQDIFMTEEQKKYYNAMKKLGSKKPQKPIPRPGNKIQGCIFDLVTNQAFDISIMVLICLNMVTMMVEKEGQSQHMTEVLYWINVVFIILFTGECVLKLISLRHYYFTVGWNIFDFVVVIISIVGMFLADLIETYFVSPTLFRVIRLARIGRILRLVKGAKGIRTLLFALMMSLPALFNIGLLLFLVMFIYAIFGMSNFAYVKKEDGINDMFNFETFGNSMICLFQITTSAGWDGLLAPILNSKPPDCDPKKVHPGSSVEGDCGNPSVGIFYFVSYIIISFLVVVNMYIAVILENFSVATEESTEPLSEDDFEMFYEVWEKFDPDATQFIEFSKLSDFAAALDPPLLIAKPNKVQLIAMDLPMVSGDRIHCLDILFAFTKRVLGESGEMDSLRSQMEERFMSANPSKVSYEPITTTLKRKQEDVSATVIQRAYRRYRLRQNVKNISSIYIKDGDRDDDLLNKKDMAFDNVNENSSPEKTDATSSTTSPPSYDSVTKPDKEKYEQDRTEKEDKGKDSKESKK

hERG (KCNH2) = hERG (KCNH2) (Homo sapiens, UniProt Q12809); experiment: Displacement of [35S][…] from human ERG channel at 10 uM
Sequence of hERG (KCNH2) (Q12809 whole entry): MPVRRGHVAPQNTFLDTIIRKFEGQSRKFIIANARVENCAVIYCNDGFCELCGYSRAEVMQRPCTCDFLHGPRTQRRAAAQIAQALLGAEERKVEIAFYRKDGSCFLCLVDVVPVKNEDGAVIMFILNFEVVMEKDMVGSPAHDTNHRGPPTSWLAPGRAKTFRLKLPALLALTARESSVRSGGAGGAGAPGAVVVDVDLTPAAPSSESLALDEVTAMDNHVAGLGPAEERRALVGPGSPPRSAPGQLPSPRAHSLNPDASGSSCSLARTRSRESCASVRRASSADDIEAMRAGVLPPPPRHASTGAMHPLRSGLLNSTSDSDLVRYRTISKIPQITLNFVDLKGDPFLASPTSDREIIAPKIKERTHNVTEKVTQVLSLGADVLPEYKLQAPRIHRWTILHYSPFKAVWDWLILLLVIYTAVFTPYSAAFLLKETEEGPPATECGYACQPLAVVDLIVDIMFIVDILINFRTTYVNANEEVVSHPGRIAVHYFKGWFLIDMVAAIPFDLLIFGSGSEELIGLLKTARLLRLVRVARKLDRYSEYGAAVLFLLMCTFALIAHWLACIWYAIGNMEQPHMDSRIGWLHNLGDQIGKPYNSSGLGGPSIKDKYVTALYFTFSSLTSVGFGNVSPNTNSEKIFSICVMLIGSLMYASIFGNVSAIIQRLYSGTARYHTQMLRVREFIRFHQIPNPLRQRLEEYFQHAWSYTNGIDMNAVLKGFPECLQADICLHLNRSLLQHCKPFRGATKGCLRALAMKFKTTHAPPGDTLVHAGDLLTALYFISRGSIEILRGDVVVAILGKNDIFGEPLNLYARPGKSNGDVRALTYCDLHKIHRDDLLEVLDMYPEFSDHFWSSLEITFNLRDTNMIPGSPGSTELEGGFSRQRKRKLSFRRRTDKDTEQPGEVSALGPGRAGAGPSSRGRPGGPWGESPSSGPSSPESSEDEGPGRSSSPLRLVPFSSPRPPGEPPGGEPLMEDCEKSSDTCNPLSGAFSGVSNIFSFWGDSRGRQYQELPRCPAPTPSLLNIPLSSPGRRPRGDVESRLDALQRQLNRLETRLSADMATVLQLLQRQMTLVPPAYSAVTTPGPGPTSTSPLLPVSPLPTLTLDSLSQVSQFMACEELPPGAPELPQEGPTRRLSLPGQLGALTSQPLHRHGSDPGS
Method in brief: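 hERG binding assay measuring displacement of 35S-labeled MK-0499, a known hERG blocker. Test compound at 10 μM; result expressed as percent inhibition of binding.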

Rattus norvegicus [2] = experiment: Antiallodynic activity in rat spinal nerve ligation model of neuropathic pain assessed as reversal of allodynia at 10 mg/kg, po after 2 hrs; assay type: functional
Method in brief: (§2)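 Rat spinal nerve ligation (Chung) neuropathic pain model; compound given orally as a single dose (10 or 30 mg/kg). Allodynia reversal read at 2 h and 4 h after dosing, expressed as percent reversal.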

Rattus norvegicus [3] = experiment: Antiallodynic activity in rat spinal nerve ligation model of neuropathic pain assessed as reversal of allodynia at 10 mg/kg, po after 4 hrs; assay type: functional; method in brief: as §2
Cytochrome P450 3A4 = Cytochrome P450 3A4 (Homo sapiens, UniProt P08684); experiment: Inhibition of CYP3A4; assay type: ADME
Sequence of Cytochrome P450 3A4 (P08684 whole entry): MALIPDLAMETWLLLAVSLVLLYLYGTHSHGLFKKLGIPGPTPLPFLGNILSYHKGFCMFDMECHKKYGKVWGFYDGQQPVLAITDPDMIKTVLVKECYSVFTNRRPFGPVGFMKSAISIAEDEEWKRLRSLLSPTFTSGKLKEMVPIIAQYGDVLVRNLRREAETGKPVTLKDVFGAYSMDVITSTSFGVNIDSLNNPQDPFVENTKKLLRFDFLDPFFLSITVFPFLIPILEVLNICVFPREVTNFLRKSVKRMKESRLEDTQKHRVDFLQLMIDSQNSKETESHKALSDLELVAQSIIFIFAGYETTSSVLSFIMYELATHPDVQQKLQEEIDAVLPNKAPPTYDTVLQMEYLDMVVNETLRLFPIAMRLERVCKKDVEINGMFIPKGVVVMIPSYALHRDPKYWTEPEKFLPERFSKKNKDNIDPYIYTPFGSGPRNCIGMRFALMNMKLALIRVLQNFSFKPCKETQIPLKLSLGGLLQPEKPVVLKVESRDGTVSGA

Cytochrome P450 2C9 = Cytochrome P450 2C9 (Homo sapiens, UniProt P11712); experiment: Inhibition of CYP2C9; assay type: ADME
Sequence of Cytochrome P450 2C9 (P11712 whole entry): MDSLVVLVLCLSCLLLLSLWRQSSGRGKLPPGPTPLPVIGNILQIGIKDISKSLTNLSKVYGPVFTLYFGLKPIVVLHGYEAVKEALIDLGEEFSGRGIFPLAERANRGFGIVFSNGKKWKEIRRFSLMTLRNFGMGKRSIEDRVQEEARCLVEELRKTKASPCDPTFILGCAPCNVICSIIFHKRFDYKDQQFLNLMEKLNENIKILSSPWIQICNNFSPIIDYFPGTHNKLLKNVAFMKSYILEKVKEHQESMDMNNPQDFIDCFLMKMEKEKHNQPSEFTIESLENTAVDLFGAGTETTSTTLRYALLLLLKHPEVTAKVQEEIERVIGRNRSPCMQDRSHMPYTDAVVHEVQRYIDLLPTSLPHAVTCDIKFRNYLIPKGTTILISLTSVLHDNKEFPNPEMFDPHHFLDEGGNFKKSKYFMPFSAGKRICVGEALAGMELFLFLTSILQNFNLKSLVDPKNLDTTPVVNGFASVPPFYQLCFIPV

Cytochrome P450 2D6 = Cytochrome P450 2D6 (Homo sapiens, UniProt P10635); experiment: Inhibition of CYP2D6; assay type: ADME
Sequence of Cytochrome P450 2D6 (P10635 whole entry): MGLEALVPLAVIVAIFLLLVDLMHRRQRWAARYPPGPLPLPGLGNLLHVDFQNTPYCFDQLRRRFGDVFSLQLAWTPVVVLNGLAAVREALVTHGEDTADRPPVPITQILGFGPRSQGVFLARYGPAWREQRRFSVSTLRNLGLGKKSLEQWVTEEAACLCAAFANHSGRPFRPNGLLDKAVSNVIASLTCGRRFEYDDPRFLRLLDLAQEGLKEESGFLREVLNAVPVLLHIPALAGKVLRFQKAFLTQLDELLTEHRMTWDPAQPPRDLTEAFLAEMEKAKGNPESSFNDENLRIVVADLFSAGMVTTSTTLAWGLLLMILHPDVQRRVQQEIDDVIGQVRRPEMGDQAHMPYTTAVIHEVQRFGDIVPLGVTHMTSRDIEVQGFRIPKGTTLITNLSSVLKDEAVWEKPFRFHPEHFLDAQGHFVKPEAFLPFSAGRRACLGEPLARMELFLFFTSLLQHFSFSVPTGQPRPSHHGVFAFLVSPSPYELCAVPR

[4] = target: T2, Nuclear receptor subfamily 1 group I member 2 (Homo sapiens, UniProt O75469); experiment: Induction of human PXR by induction assay
T2 sequence (O75469 whole entry): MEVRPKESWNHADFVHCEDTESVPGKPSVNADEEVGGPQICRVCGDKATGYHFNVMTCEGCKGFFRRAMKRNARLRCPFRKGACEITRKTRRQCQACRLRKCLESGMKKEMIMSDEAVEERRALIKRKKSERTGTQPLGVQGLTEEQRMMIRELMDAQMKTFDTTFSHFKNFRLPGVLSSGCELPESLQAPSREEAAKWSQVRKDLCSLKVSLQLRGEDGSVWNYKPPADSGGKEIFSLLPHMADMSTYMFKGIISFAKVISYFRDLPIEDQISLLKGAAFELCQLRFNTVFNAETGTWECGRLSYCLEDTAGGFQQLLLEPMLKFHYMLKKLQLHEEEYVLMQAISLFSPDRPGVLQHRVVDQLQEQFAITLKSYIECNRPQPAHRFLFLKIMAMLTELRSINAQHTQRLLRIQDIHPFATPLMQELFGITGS

[5] = Half life in rat; assay type: ADME, organism-based; conditions: in vivo
[6] = Volume of distribution in rat; assay type: ADME, organism-based; conditions: in vivo
[7] = Oral bioavailability in rat; assay type: ADME, organism-based; conditions: in vivo
Rattus norvegicus [8] = organism: Rattus norvegicus; experiment: Plasma clearance in rat; assay type: ADME, organism-based; conditions: in vivo
[9] = Half life in dog; assay type: ADME, organism-based, Canis lupus familiaris; conditions: in vivo
[10] = Volume of distribution in dog; assay type: ADME, organism-based, Canis lupus familiaris; conditions: in vivo
[11] = Oral bioavailability dog; assay type: ADME, organism-based, Canis lupus familiaris; conditions: in vivo
Canis familiaris = organism: Canis familiaris; experiment: Plasma clearance in dog; assay type: ADME, organism-based, Canis lupus familiaris; conditions: in vivo
Rattus norvegicus [12] = experiment: Antiallodynic activity in rat spinal nerve ligation model of neuropathic pain assessed as reversal of mechanical allodynia at 3 mg/kg, po bid for 2 days measured after 2 hrs post final dose; assay type: functional
Method in brief: (§3)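 Rat spinal nerve ligation (Chung) model; oral dosing at 3 mg/kg bid for 2 days. Reversal of mechanical allodynia read at 2 h and 4 h, expressed as percent reversal; significance given as p values.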

Rattus norvegicus [13] = experiment: Antiallodynic activity in rat spinal nerve ligation model of neuropathic pain assessed as reversal of mechanical allodynia at 3 mg/kg, po bid for 2 days measured after 4 hrs post final dose; assay type: functional; method in brief: as §3
Rattus norvegicus [14] = experiment: Antiallodynic activity in rat spinal nerve ligation model of neuropathic pain assessed as reversal of allodynia at 30 mg/kg, po after 2 hrs; assay type: functional; method in brief: as §2
Rattus norvegicus [15] = experiment: Antiallodynic activity in rat spinal nerve ligation model of neuropathic pain assessed as reversal of allodynia at 30 mg/kg, po after 4 hrs; assay type: functional; method in brief: as §2
Mus musculus = experiment: Anticonvulsant activity in mouse assessed as protection against maximal electric shock-induced tonic seizures at 10 mg/kg, po after 4 hrs; assay type: functional
Method in brief: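 Mouse maximal electroshock (MES) seizure model. Oral dose 10 mg/kg, given 4 h before the shock. Read-out is protection from tonic seizures, expressed as percent.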

Rattus norvegicus [16] = experiment: Neurotoxicity in rat assessed as effect on motor coordination by measuring reduced latency at 30 mg/kg, po by rotarod test; assay type: toxicity, organism-based; set-up: dose 30 mg/kg, route oral; conditions: in vivo
Method in brief: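 Rat rotarod test of motor coordination after oral dosing (30 or 100 mg/kg). Read-out is latency on the rotarod.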

Liver microsomes [17] = experiment: Metabolic stability in human liver microsomes after 60 mins; assay type: functional; conditions: Microsome
Method in brief: (§4)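 Compound incubated for 60 min with liver microsomal preparations. Conversion to the carboxylic acid metabolite formed by carboxamide hydrolysis was followed.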

Liver = experiment: Metabolic stability in dog liver microsomes after 60 mins; assay type: functional; conditions: Canis lupus familiaris, Microsome; method in brief: as §4
Macaca mulatta = organism: Macaca mulatta; experiment: Metabolic stability in monkey liver microsomes after 60 mins; assay type: functional; conditions: Microsome; method in brief: as §4
Liver microsomes [18] = experiment: Metabolic stability in rat liver microsomes after 60 mins; assay type: functional; conditions: Microsome; method in brief: as §4
[19] = target: T1, Sodium channel protein type 9 subunit alpha; experiment: Inhibition of human Nav 1.7 channel at 10 uM by voltage-ion-probe-reader; method in brief: as §1
Target sequence in this assay (Q15858 whole entry, looked up): as the sequence (Q15858 whole entry) above

[20] = target: T1, Sodium channel protein type 9 subunit alpha; experiment: Inhibition of human Nav 1.7 channel by electrophysiology
Target sequence in this assay (Q15858 whole entry): as above

[21] = Clearance in rat plasma at 1 mg/kg, ip; assay type: ADME, organism-based; set-up: dose 1 mg/kg, route intraperitoneal

Compound: Cc1cc(C(N)=O)nn1-c1cccc(-c2ccc(C(F)(F)F)cc2C(F)(F)F)c1
- IC50 [1]: 0.426 µM
- inhibition at 10 µM (hERG (KCNH2)): 53%
- Activity (Rattus norvegicus [2]): 35%
- Activity (Rattus norvegicus [3]): 32%
- IC50 (Cytochrome P450 3A4): > 100 µM
- IC50 (Cytochrome P450 2C9): 9 µM
- IC50 (Cytochrome P450 2D6): > 100 µM
- IC50 [4]: > 25 µM
- half-life [5]: 2 h
- Vd [6]: 3.1 L/kg
- bioavailability [7]: 55%
- clearance (Rattus norvegicus [8]): 11 mL/min/kg
- half-life [9]: 1.4 h
- Vd [10]: 1.43 L/kg
- bioavailability [11]: 50%
- clearance (Canis familiaris): 16 mL/min/kg
- Activity (Rattus norvegicus [12]): 80%
- Activity (Rattus norvegicus [13]): 87%
- Activity (Rattus norvegicus [14]): 69%
- Activity (Rattus norvegicus [15]): 55%
- Activity (Mus musculus): 90%
- Activity (Rattus norvegicus [16]): Not Active
- Stability (Liver microsomes [17]): Stable
- Stability (Liver): Stable
- Stability (Macaca mulatta): Stable
- Stability (Liver microsomes [18]): Unstable

Compound: Cc1cc(C(N)=O)nn1-c1cccc(-c2ccccc2Cl)c1
- IC50 [1]: 0.738 µM
- inhibition at 10 µM (hERG (KCNH2)): 8%

Compound: Cc1cc(C(N)=O)nn1-c1cccc(-c2cc(C(F)(F)F)cc(C(F)(F)F)c2)c1
- inhibition [19]: 17%

Compound: NC(=O)n1ccc(-c2ccc(Oc3ccc(Cl)cc3F)cc2)n1
- Ki [20]: 0.013 µM

Compound: NC(=O)c1cc(-c2cccc(-c3ccccc3OC(F)(F)F)c2)n[nH]1
- IC50 [1]: 0.508 µM
- inhibition at 10 µM (hERG (KCNH2)): 94%

Compound: Cc1cc(C(N)=O)nn1-c1cccc(-c2ccccc2Oc2ccccc2)c1
- IC50 [1]: 0.875 µM
- inhibition at 10 µM (hERG (KCNH2)): 13%

Compound: NC(=O)c1nc(-c2cccc(-c3ccccc3OC(F)(F)F)c2)cs1
- Ki [20]: 0.015 µM

Compound: NC(=O)n1ccc(-c2cccc(-c3ccccc3Cl)c2)n1
- Ki [20]: 0.018 µM
- CL/F [21]: 123 mL/min/kg

Compound: NC(=O)n1ccc(-c2ccc(-c3ccccc3Cl)cc2)n1
- Ki [20]: 0.111 µM
- CL/F [21]: 125 mL/min/kg

Compound: CC(C)(C)c1cc(C(N)=O)nn1-c1cccc(-c2ccccc2OC(F)(F)F)c1
- IC50 [1]: 1.37 µM

Compound: Cc1cc(C(N)=O)nn1-c1cccc(-c2cc(F)ccc2C(F)(F)F)c1
- IC50 [1]: 0.412 µM
- inhibition at 10 µM (hERG (KCNH2)): 41%

Compound: Cc1cc(C(N)=O)nn1-c1cccc(-c2cccc(F)c2C(F)(F)F)c1
- IC50 [1]: 0.781 µM
- inhibition at 10 µM (hERG (KCNH2)): 73%

The next lines start with results.

- IC50 [1]: 0.187 µM
Compound: Cc1cc(C(N)=O)nn1-c1cccc(-c2ccccc2OCC(F)(F)F)c1
- inhibition at 10 µM (hERG (KCNH2)): 43%
- Activity (Rattus norvegicus [2]): 18%
- Activity (Rattus norvegicus [3]): 4%

- IC50 [1]: 0.224 µM
Compound: Cc1cc(C(N)=O)nn1-c1cccc(-c2ccccc2OC(F)(F)F)c1
- inhibition at 10 µM (hERG (KCNH2)): 6%
- Activity (Rattus norvegicus [2]): 33%
- Activity (Rattus norvegicus [3]): 11%

- IC50 [1]: 0.041 µM
Compound: Cc1cc(C(N)=O)nn1-c1cccc(-c2c(C(F)(F)F)cccc2C(F)(F)F)c1
- inhibition at 10 µM (hERG (KCNH2)): 67%
- Activity (Rattus norvegicus [2]): 16%
- Activity (Rattus norvegicus [3]): 6%

- IC50 [1]: 0.222 µM
Compound: Cc1cc(C(N)=O)nn1-c1cc(-c2ccccc2OC(F)(F)F)ccc1F
- inhibition at 10 µM (hERG (KCNH2)): 62%
- Activity (Rattus norvegicus [2]): 17%
- Activity (Rattus norvegicus [3]): 8%

- IC50 [1]: 0.128 µM
Compound: Cc1cc(C(N)=O)nn1-c1cccc(-c2ccccc2OCC(F)(F)C(F)(F)F)c1
- inhibition at 10 µM (hERG (KCNH2)): 49%
- Activity (Rattus norvegicus [2]): 15%
- Activity (Rattus norvegicus [3]): 9%

- IC50 [1]: 0.065 µM
Compound: NC(=O)c1ccn(-c2cccc(-c3ccccc3OC(F)(F)F)c2)n1
- inhibition at 10 µM (hERG (KCNH2)): 51%

- IC50 [1]: 0.373 µM
Compound: Cc1cc(C(N)=O)nn1-c1ccc(OC(F)(F)F)c(-c2ccccc2OC(F)(F)F)c1
- inhibition at 10 µM (hERG (KCNH2)): 77%

- IC50 [1]: 0.071 µM
Compound: Cc1cc(C(N)=O)nn1-c1cccc(-c2c(F)cccc2C(F)(F)F)c1
- inhibition at 10 µM (hERG (KCNH2)): 74%
- Activity (Rattus norvegicus [2]): 12%
- Activity (Rattus norvegicus [3]): 2%

- IC50 [1]: 0.162 µM
Compound: Cc1cc(C(N)=O)nn1-c1ccc(F)c(-c2ccccc2OC(F)(F)F)c1
- inhibition at 10 µM (hERG (KCNH2)): 66%

- IC50 [1]: 0.111 µM
Compound: NC(=O)c1cc(N)n(-c2cccc(-c3ccccc3OC(F)(F)F)c2)n1
- inhibition at 10 µM (hERG (KCNH2)): 44%

- IC50 [1]: 0.272 µM
- IC50 (Cytochrome P450 3A4): 51 µM
- IC50 (Cytochrome P450 2C9): 2.6 µM
- IC50 (Cytochrome P450 2D6): 33 µM
Compound: Cc1cc(C(N)=O)nn1-c1cccc(-c2cc(C(F)(F)F)ccc2C(F)(F)F)c1
- inhibition at 10 µM (hERG (KCNH2)): 51%
- Activity (Rattus norvegicus [2]): 39%
- Activity (Rattus norvegicus [3]): 35%

- IC50 [1]: 0.243 µM
Compound: Cc1cc(C(N)=O)nn1-c1cccc(-c2ccc(Cl)cc2C(F)(F)F)c1
- inhibition at 10 µM (hERG (KCNH2)): 45%
- Activity (Rattus norvegicus [2]): 8%
- Activity (Rattus norvegicus [3]): 0%

- IC50 [1]: 0.163 µM
Compound: Cc1cc(C(N)=O)nn1-c1cccc(-c2ccccc2C(F)(F)F)c1
- inhibition at 10 µM (hERG (KCNH2)): 68%
- Activity (Rattus norvegicus [2]): 14%
- Activity (Rattus norvegicus [3]): 19%
